# Measured values as given in PubChem BioAssay AID1736 (Vanderbilt High Throughput Screening Facility, 2009).
# pEC50: −log10 of the molar value. Results filed as inconclusive are left out. Calls of active or inactive are those of the source.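 Rule for the calls: active = dose curve converging in at least two of three replicates, whether well supported or a less certain trend; inactive = fewer than two replicates with a converged curve.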
# Biological target: Solute carrier family 12 member 5 (Homo sapiens) (UniProt Q9H2X9)
# Assay: KCC2 modulator potency by thallium flux, dose response, cell-based, HEK293 KCC2, FluoZin-2 fluorescence (AID 1736)
# Procedure, shortened: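 Material: KCC2-expressing HEK cells. Medium: HEPES-buffered HBSS plus 0.2 mM ouabain. Probe or stimulus: thallium-containing stimulus buffer for thallium flux. Doses: 11-point threefold dilution series, top dose 30 µM. Technique: thallium-flux fluorescence, FluoZin-2, 480/540 nm. Read-out basis: EC50 from normalized 10–20 s fluorescence slope. Repeats: triplicate wells, each replicate curve fitted separately.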
# Solute carrier family 12 member 5 (Homo sapiens), sequence (Q9H2X9 whole entry, looked up): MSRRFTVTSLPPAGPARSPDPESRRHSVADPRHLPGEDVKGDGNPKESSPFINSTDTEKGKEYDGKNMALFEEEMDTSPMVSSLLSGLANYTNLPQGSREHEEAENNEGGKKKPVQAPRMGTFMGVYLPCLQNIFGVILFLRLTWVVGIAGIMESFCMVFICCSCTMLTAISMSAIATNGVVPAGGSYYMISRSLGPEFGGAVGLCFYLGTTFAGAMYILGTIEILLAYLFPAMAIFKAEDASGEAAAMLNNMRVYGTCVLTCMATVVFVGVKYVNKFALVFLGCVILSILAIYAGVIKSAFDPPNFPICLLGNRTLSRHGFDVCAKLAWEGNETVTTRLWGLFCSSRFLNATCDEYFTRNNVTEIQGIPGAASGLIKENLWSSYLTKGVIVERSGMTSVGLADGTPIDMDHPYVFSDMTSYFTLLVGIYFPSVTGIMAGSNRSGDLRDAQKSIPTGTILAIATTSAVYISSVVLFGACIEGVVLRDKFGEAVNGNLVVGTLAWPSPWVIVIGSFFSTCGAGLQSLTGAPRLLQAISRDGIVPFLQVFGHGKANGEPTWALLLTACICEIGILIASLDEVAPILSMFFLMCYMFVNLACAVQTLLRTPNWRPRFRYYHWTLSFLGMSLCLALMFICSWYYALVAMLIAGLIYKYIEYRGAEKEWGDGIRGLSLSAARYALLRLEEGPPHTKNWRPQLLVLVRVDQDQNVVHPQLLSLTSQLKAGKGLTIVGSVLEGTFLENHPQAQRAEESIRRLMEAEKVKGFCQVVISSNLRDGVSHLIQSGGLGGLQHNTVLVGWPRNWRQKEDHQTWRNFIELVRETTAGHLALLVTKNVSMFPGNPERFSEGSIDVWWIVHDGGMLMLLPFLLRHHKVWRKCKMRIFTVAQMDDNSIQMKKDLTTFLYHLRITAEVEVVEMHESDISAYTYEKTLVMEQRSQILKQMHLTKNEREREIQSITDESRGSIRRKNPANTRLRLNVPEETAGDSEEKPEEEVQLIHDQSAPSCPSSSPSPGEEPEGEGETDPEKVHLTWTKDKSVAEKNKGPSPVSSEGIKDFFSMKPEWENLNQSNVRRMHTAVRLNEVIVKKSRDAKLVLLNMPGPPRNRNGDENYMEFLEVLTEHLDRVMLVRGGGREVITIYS
EC50,pEC50,Structure (SMILES)
inactive,–,Cc1cccc(NC(=S)N=Nc2c(O)n(CN3CCOCC3)c3ccccc23)c1C
–,6.29,COc1ccccc1NC(=S)N=Nc1c(O)[nH]c2ccc(Br)cc12
inactive,–,Cc1ccc(/C=C2\SC(=S)N(/N=C/c3cc([N+](=O)[O-])ccc3O)C2=O)o1
inactive,–,O=C(Nn1c(O)c(C=C2N=c3ccccc3=N2)sc1=S)c1ccccc1
inactive,–,C/C(=N\NC(=O)c1ccc(Br)cc1)C1C(=O)c2ccccc2C1=O
–,6.93,O=C(Nn1c(O)c(C=C2N=c3ccccc3=N2)sc1=S)c1ccccc1Cl
–,6.37,NC(=S)N=Nc1c(O)n(Cc2ccccc2)c2ccccc12
inactive,–,N#CC1=C(N)NC(SCc2ccccc2)=C(C#N)C12CCCCC2
–,7.17,O=C1C2Sc3[nH]c(=O)sc3C(c3ccccc3)C2C(=O)N1c1ccccc1 (centres undefined)
